Experimental data gathered from unrelated publications.
Each line is one published result; the experiments were not run side by side.
Target: Fibroblast growth factor receptor 2 (FGFR2, Homo sapiens, UniProt P21802)

| SMILES | observed | method | concentration | remaining binding |
| --- | --- | --- | --- | --- |
| CN(C)c1ncc(F)c(-c2cnn3ncccc23)n1 | binding | – | 1 µM | 100% |
| C=CC(=O)N1CCC(C(=O)NCC(=O)N2CCN(c3nc(-c4cnc(N)nc4C(F)F)nc(N4CCOCC4)n3)CC2)CC1 | binding | competition with immobilised ligand | 1 µM | 89% |
| COc1ccc2cc(OCC3(C(=O)O)CN(C(=O)c4ccc(F)cc4)C3)ccc2c1 | cell-free assay | competition with immobilised ligand | 1 µM | 100% |
| COc1cnc(Nc2cccc(S(N)(=O)=O)c2)nc1N1CCN(c2ccccc2)C(=O)C1 | binding | competition with immobilised ligand | 1 µM | 90% |
| CN(CCCC(F)(F)F)c1nccc(-c2cnn3ncccc23)n1 | binding | – | 1 µM | 89% |
| COc1cnc(Nc2cccc(S(N)(=O)=O)c2)nc1N1CCN(c2ccccc2)CC1 | binding | competition with immobilised ligand | 1 µM | 90% |
| O=C(O)[C@H]1[C@H](Cn2nnc3ccccc3c2=O)CC[C@@H]1C(=O)c1ccc(OCCC2CCOCC2)cc1 | cell-free assay | competition with immobilised ligand | 1 µM | 100% |
| N#Cc1ccccc1CSc1nnc2c(n1)[nH]c1ccccc12 | binding | competition with immobilised ligand | 10 µM | 91% |
| O=C(O)c1cc(-c2ccc(C3CCNCC3)cc2)c2ccc(-c3ccc(C(F)(F)F)cc3)cc2c1 | cell-free assay | competition with immobilised ligand | 1 µM | 100% |
| CN(C)c1nccc(-c2cnc3ncccn23)n1 | binding | – | 1 µM | 100% |
| Cc1c(C(=O)O)cc(-c2ccc(C3CCNCC3)cc2)c2ccc(-c3ccc(C(F)(F)F)cc3)cc12 | cell-free assay | competition with immobilised ligand | 1 µM | 100% |
| C[C@@H]1CN(c2ccc3ncc(-c4ccc5[nH]nc(C6CC6)c5c4)n3n2)C[C@H](C)O1 | binding | competition with immobilised ligand | 50 nM | 100% |
| CCC(=O)N[C@@H]1CC[C@H](C(=O)N(C)c2ccc(-c3nc4ccccc4o3)cc2)C1 | cell-free assay | competition with immobilised ligand | 1 µM | 86% |
| C[C@@H]1CCN(c2nccc(-c3cnn4ncccc34)n2)C1 | binding | – | 1 µM | 92% |
| C[C@H](c1ccc(F)cc1)N(Cc1cccc(C(=O)O)c1)C(=O)c1cnc2ccccc2c1 | cell-free assay | competition with immobilised ligand | 1 µM | 74% |
| N[C@H]1CCN(c2nccc(-c3cnn4ncccc34)n2)C1 | binding | – | 1 µM | 92% |
| O=C(Nc1c[nH]nc1C(=O)NC1CCNCC1)c1cc(F)cc(F)c1 | binding | competition with immobilised ligand | 1 µM | 100% |
| Cc1cc(C)c(-n2ccn3nc(-c4cccnc4)cc23)cc1NC(=O)c1cc(C#N)cc(S(F)(F)(F)(F)F)c1 | cell-free assay | competition with immobilised ligand | 0.1 µM | 84.3% |
| F[C@@H]1CCN(c2nccc(-c3cnn4ncccc34)n2)C1 | binding | – | 1 µM | 100% |
| c1cncc(-c2cccc(Nc3nccc(NC4CCCCC4)n3)c2)c1 | binding | competition with immobilised ligand | 10 µM | 22% |
| O=C(c1ccc(Nc2ncc(Cl)c(-c3ccc(Cl)s3)n2)cc1)N1CCC(N2CCCC2)CC1 | binding | competition with immobilised ligand | 1 µM | 4.4% |
| CCN1CCN(Cc2ccc(C(=O)Nc3ccc(C)c(Oc4ccc5c(c4)CC(=O)N5)c3)cc2C(F)(F)F)CC1 | binding | competition with immobilised ligand | 1 µM | 83% |
| O=C(NCCCN1CCOCC1)c1ccc(Nc2ncc(Cl)c(-c3ccc(Cl)s3)n2)cc1 | binding | competition with immobilised ligand | 1 µM | 29% |
| c1cnn2ncc(-c3ccnc(N4CCC45COC5)n3)c2c1 | binding | – | 1 µM | 100% |
| O=C(NCCCN1CCOCC1)c1ccc(Nc2nccc(-c3cc4ccccc4s3)n2)cc1 | binding | competition with immobilised ligand | 1 µM | 84% |
| FC(F)(F)Oc1cccc(-c2cnc3ccc(-c4ccncc4)nn23)c1 | cell-free assay | competition with immobilised ligand | 5 µM | 81% |
